# Assay outcomes as filed in PubChem BioAssay.
# The list is not random: actives were taken first. Their share in the collection is about 3.5%.
# RGS4 act: potentiators or activators of RGS4. HEK293 M3R/inducible RGS4, carbachol calcium flux Fluo4; hits give low values. AID 463111. hit rate 0.92% among 310,000. B-score at 10 µM;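 active = B-score of the integrated calcium signal more than 4 SD below the library mean, with starting fluorescence not abnormally high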;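 note: negative B-score means reduced calcium response which marks RGS4 activation or potentiation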
#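 test system = M3R-expressing HEK293 line, RGS4 induced by doxycycline | probe or stimulus = carbachol at ECmax as muscarinic agonist stimulus | timing = dye loading 30 min 37 °C, buffer rest 30 min RT | signal = calcium dye Fluo4 fluorescence | evaluation = B score from integrated fluorescence ratio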
# MrgX1 antag: antagonists of human MrgX1 receptor. hit rate 1.3% among 310,000. B-score at 10 µM. Q96LB2. MRGX1-HEK293 calcium flux, Fluo-4, BAM8-22 antagonism; hits give low values;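 active = calcium-response B-score plate-corrected more than 3 library SD below zero, starting fluorescence within 5 deviations, no agonist response on first addition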;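 note: peak minus trough fluorescence over baseline after final BAM8-22 challenge near maximal dose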
# Target sequence (Q96LB2 whole entry, looked up): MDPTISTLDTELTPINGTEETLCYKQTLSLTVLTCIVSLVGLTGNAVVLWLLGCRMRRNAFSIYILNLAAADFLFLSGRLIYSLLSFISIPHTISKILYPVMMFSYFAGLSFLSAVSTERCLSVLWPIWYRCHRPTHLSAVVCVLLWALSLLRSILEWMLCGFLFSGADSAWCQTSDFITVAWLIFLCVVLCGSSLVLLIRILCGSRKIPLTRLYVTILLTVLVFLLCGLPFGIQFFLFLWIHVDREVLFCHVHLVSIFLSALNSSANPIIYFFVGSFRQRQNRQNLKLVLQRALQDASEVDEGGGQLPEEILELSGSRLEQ
# MrgX1 allo act: human MrgX1 positive allosteric modulation, primary screen; Q96LB2; MrgX1-HEK293, Fluo-4 calcium flux, FDSS; hits give high values; B-score at 10 µM; hit rate 0.63% among 310,000;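 active = plate-corrected calcium response at least 3 library SD above typical, normal starting fluorescence, not activating the receptor alone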;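 note: compound read alongside a low EC10 to EC30 dose of BAM8-22 agonist; peak minus trough fluorescence over baseline measured at the second addition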
# RGS4 block: inhibitors of human RGS4. P49798. HEK293 M3R/RGS4 inducible, Fluo-4 calcium flux; hits give high values; triggered by carbachol at its EC20. B-score at 10 µM. hit rate 0.45% among 310,000;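 active = B-score, a plate-corrected calcium signal, over three deviations above library mean, with baseline fluorescence within five deviations of library mean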;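 note: RGS4 expression induced by doxycycline in cells with stable M3 receptor; B-score is computed from the integrated fluorescence ratio over baseline after carbachol; higher B-score means a larger calcium signal and so more RGS4 inhibition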
# MrgX1 ag: human MrgX1 receptor agonism, primary screen | B-score at 10 µM | hit rate 0.44% among 310,000 | AID 588627 | MrgX1-HEK293 cells, Fluo-4 calcium fluorescence, agonist mode; hits give high values;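 active = calcium response B-score plate-corrected fluorescence ratio at least 3 library SD, with starting fluorescence B-score inside 5 SD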
#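 times = overnight plating, then 30 min 37 °C plus 30 min room-temperature dye loading | assay system = stable human MrgX1 HEK293 cell line | input = fifteen thousand cells per well | signal = kinetic calcium dye fluorescence, Fluo-4 NW | dosing = compound delivered in addition one of three | read-out = B-scored fluorescence response ratio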
# * = called active by the depositor; i = inactive; . = no result given.
SMILES,RGS4 act,MrgX1 antag,MrgX1 allo act,RGS4 block,MrgX1 ag
CC1(C)CC(=O)C(C=Nc2ccccc2Sc2ccccc2)=C(O)C1,-8.8*,i,i,i,i
CCn1c(=O)c2c(nc3n2CCCN3c2cccc(C)c2)n(C)c1=O,i,i,i,i,i
N/C(Cc1ccc(Cl)cc1Cl)=N\OC(=O)c1cccs1,i,-7.9*,i,i,i
CN1CCN(C2=C(Cl)C(=O)C(c3cnc(N4CCCCC4)s3)=C(Cl)C2=O)CC1,-7.1*,i,i,i,i
CCOC(=O)C1=C(O)CSC1=Nc1cccc2ccccc12,i,i,i,i,i
CC(C)CN1CCC(=O)N(CCO)CC1,i,i,i,i,i
Cc1ccc(N(CC(=O)N2CCN(c3ccc(F)cc3)CC2)S(=O)(=O)c2c(C)noc2C)cc1,i,i,i,i,i
O=C(Nc1cc(C(F)(F)F)cc(C(F)(F)F)c1)Nc1cnn(-c2ccc([N+](=O)[O-])cc2)c1C(F)(F)F,i,-7*,i,i,i
COC1=C(c2ccccc2)C(=O)c2ccccc2C1=O,i,i,7.2*,i,i
Nc1nc(NCC2CCCO2)nc(Nc2ccc(Cl)cc2)c1[N+](=O)[O-] (stereo unspecified),i,i,6.8*,i,i
Cc1cc(N2C(=O)[C@@H]3[C@H](C2=O)[C@@H]2C[C@H]3C(Br)C2Br)no1 (stereo partly specified),i,i,i,i,i
COc1cc(-c2nnc(SCC(=O)NC3CCCC3)n2C)cc(OC)c1O,i,i,i,i,i
CN1CCN(CC#CCn2c3ccccc3c3ccccc32)CC1,-7.1*,i,i,i,i
Cc1cc(NC(=O)c2ccc(N3C(=O)C4C5C=CC(C5)C4C3=O)cc2)no1 (stereo unspecified),i,i,i,i,i
COc1cc(OC)c(C(=O)Nc2ccc(C(=O)c3ccccc3)cc2)cc1OC,-7.2*,i,i,i,i
O=C(Nc1ccc2nc3n(c(=O)c2c1)CCCCC3)C(=O)N1CCN(c2ccc(F)cc2)CC1,i,i,i,i,i
NC(=O)Cn1nc([N+](=O)[O-])nc1Oc1ccccc1C(=O)N1CCOCC1,i,-4.6*,i,i,i
O=c1oc2ccccc2cc1-c1cn2ccccc2n1,i,i,i,i,27*
COc1ccc(N/N=C(/C(C)=O)N2CCCc3ccccc32)cc1,-8*,i,i,i,i
COCCC(=O)N1CCCC(CNS(=O)(=O)c2ccc(OC)cc2)C1 (stereo unspecified),i,i,i,i,i
O=C(Cc1csc(Nc2nc(=S)[nH]c3ccccc23)n1)N1CCN(c2cccc(C(F)(F)F)c2)CC1,i,i,i,i,i
CCN(CC(=O)Nc1ccc(NC(C)=O)cc1)C(=O)/C=C/c1c(C)nn(-c2ccc(F)cc2)c1C,i,i,i,i,i
Cc1cccc(CSC(=N)N)c1,i,i,i,i,i
Cn1/c(=N\NC(=O)c2ccccc2Cl)sc2ccccc21,i,i,i,i,31*
OC(c1ccccc1)(C1CCCCC1)C(CN1CCOCC1)c1ccccc1 (stereo unspecified),i,-8.2*,i,i,i
SMILES,RGS4 act,MrgX1 antag,MrgX1 allo act,RGS4 block,MrgX1 ag
Cn1c(=O)c2c(ncn2CCOc2ccc(Br)cc2)n(C)c1=O,i,i,i,i,i
CCOP(=O)(OCC)C(NC(=O)Nc1ccccc1)c1ccccc1 (stereo unspecified),i,-4.8*,i,i,i
C[C@H](NC(=O)N1CCn2c1nc1ccccc12)C(=O)NCc1ccccc1,i,i,i,i,i
CN(C)c1ccc(NC(=O)C[n+]2ccccc2)cc1,i,i,i,i,i
CCOc1c(OC(C)=O)ccc(/C=C2\N=C(SCC)SC2=O)c1[N+](=O)[O-],-7.1*,i,i,i,i
CC(=O)c1sc(-c2ccc(Cl)cc2)cc1N,i,i,i,i,i
Cc1ccccc1NC(=O)NCCCCc1ccccc1,i,i,i,i,i
